# Tb MetRS inh: blocks T. brucei methionyl-tRNA synthetase activity; actives 0.4% (n = 360,000); inhibition, % at 11.9 µM; AID 624268; purified T. brucei MetRS, ATP depletion, Kinase-Glo luminescence;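 active means inhibition above a per-plate cutoff of the control wells' mean inhibition plus 3 SD, cut at about 5.5% in these data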;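 further: 0% = DMSO wells median and 100% = median of wells with control inhibitor compound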
#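 technique = Kinase-Glo luminescence, ATP depletion format | system = purified MetRS (methionyl-tRNA synthetase) enzyme from Trypanosoma brucei | timing = 15 min preincubation, 2 h reaction, all 25 °C | evaluation = percent inhibition versus plate control medians | dosing = single dose, 11.9 µM final nominal, 0.9% final DMSO | also added = substrates ATP, L-methionine and bulk Escherichia coli tRNA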
# Arr AP2 block: blocks beta-arrestin peptide binding to AP2 adaptin. actives 0.31% (n = 340,000). FITC-arrestin peptide / GST-AP2 beads, flow cytometry; AP2 beta2 appendage carries R879A mutation. inhibition, % at 10 µM;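 active means inhibition above a set limit, near 3 SD of compounds lacking own fluorescence, cut at about 54% in these data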;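 further: plate controls were DMSO wells for no effect and 5 µM unlabelled arrestin peptide for full effect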
#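 System: GST-AP2 R879A glutathione beads | Also added: FITC-arrestin peptide, 50 nM | Times: 12 min plus 1 h, RT | Signal: Bead flow cytometry, FITC channel | Buffer or medium: PBS with 0.05% Tween 20 and 0.1% BSA | Read-out basis: Percent drop in bead-associated FITC signal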
# Rin1-Abl PPI inh: inhibitors of human Rin1-Abl protein interaction. actives 0.4% (n = 360,000). TR-FRET Rin1/Abl binding, biochemical. inhibition, % at 7.35 µM. AID 588664; in the data active means inhibition above about 5%, passing the limit was not always enough
# SKN-1 inh: blocks SKN-1 activity in C. elegans. C. elegans VP596 Pgst-4::GFP/RFP ratio, acrylamide-induced, 24 h. inhibition, % at 21.8 µM. actives 0.49% (n = 360,000). AID 624304;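 active means interference check ratio from 0.5 to 1.5 plus GFP to RFP signal ratio inhibition reaching or exceeding a fixed threshold, cut at about 30% in these data, passing the limit was not always enough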
# MT1-MMP act inh: inhibitors of human MT1-MMP activation | P50281 | HT1080 RFP-PRO-GFP cells, GFP/RFP ratio fluorescence, overnight; percent of plate control window, DMSO zero | GFP/RFP ratio change, % at 20 µM | actives 0.061% (n = 360,000);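 active means GFP/RFP ratio change of at least 30% with cell ATP level not reduced by more than half and red fluorescence within 50% of control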
#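 Compound: 20 µM single dose, 1% DMSO / System: HT1080 RFP-PRO-GFP cells / Controls: DMSO and RFP-L50D-GFP cell wells / Read-out basis: GFP/RFP fluorescence ratio / Schedule: overnight compound exposure at 37 °C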
# TbMetRS confirm: Trypanosoma brucei MetRS inhibition confirmed | inhibition, % at 11.9 µM | actives 93% (n = 1,400) | T. brucei MetRS enzyme, luminescence (ATP depletion) | AID 624412 | shares compounds with Tb MetRS inh; in the data active means inhibition above about 7%
# Jurkat tox: Jurkat T cell cytotoxicity for MetRS hits; shares compounds with Tb MetRS inh; Jurkat cells viability, ATP luminescence; inhibition, % at 8.3 µM; actives 12% (n = 1,400); AID 624413; in the data active means inhibition above about 15%;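 further: 0% = vehicle and 100% = reference inhibitor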
# Tb MetRS inh FP: inhibits T. brucei methionyl tRNA synthetase in orthogonal FP test | inhibition, % at 11.9 µM | actives 44% (n = 1,400) | shares compounds with Tb MetRS inh | purified T. brucei MetRS, fluorescence polarization; in the data active means inhibition above about 17%;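 further: 0% = vehicle wells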
# * marks the source's active call; other numbers are inactive results; x = no result given. Most compounds without a hit are left out; they make up all but 1.6% or so of the library.
SMILES,Tb MetRS inh,Arr AP2 block,Rin1-Abl PPI inh,SKN-1 inh,MT1-MMP act inh,TbMetRS confirm,Jurkat tox,Tb MetRS inh FP
O=C1c2ccccc2C(=O)N1CCc1nc(-c2ccncc2)no1,-0.2,-1.7,-4.6,-2.2,8.0,x,x,x
Cc1ccc(NC(=O)C=NOCC(=O)Nc2cc(C)cc(C)c2)cc1,24.0*,-15.5,0.6,6.2,1.5,58.2*,-3.7,40.7*
Nc1nc(N2CCN(C(=O)c3ccco3)CC2)nc2ccc(Br)cc12,1.2,26.4,7.6,-5.3,-7.0,x,x,x
Nc1nc(Nc2ccc(Cl)cc2)nc2ccccc12,4.3,-2.5,-5.9,8.6,36.8,x,x,x
COc1ccc(OC)c(-n2c(SCC(=O)Nc3cc(C)on3)nnc2-c2c[nH]c3ccccc23)c1,17.7*,-5.1,-1.0,10.5,4.5,24.9*,5.7,9.2
OC(c1ccc(Cl)c(Cl)c1)c1ncc(-c2ccc(C(F)(F)F)cc2)[nH]1 (stereo not given),3.4,x,-1.6,13.4,3.8,x,x,x
O=C(NCc1ccncc1)c1ccc(Br)cc1,0.1,-3.2,-3.5,10.8,3.4,x,x,x
Cc1cccc(NC(=O)c2cccc(C(=O)Nc3cccc(C)n3)c2)n1,-1.1,-4.3,1.4,3.4,-3.2,x,x,x
O=C1NC(=O)c2c(Br)c(Br)c(Br)c(Br)c21,-0.3,2.5,0.0,-0.6,1.3,x,x,x
COc1ccc2c(c1)C(CC(C)=O)N(c1ccc(-c3cccs3)cc1)C(c1ccsc1)=C2 (stereo not given),-1.3,x,x,-0.7,5.0,x,x,x
Cc1ccc(-c2nc3ccccc3s2)cc1S(=O)(=O)N1CCOCC1,-0.4,-8.8,0.8,9.6,2.6,x,x,x
O=c1c2ccccc2c(-c2ccccc2)nn1-c1cc(Cl)ccc1[N+](=O)[O-],-0.6,11.6,2.0,17.2,-3.7,x,x,x
C=CCn1c(COc2ccccc2F)nnc1SCC(=O)c1c[nH]c2ccccc12,13.5*,11.5,-0.6,10.8,-1.0,17.4*,1.9,7.3
S=C(NCc1ccncc1)Nc1cc(Cl)cc(Cl)c1,10.1*,-10.9,0.9,6.6,0.7,23.2*,-0.1,13.3
CN(C)Cc1cn(CC[C@@H]2CC[C@@H](NC(=O)Nc3ccccc3F)[C@@H](CO)O2)nn1,0.0,x,x,12.0,1.5,x,x,x
N#Cc1ccccc1OCC(=O)Nc1ccc2c(c1)OCO2,-0.2,x,-1.6,12.3,-0.1,x,x,x
O=C1CC(N(CCc2ccccc2)C(=S)Nc2ccccc2)C(=O)N1c1ccccc1 (stereo not given),30.9*,22.3,-0.1,1.8,-2.2,38.2*,2.5,22.9*
Cc1ccc2nc(SC(C)C(=O)NCc3ccc4c(c3)OCO4)[nH]c2c1 (stereo not given),13.2*,x,4.3,6.4,0.3,35.2*,2.1,14.5
O=C(Nc1ccccc1N1CCCC1)c1ccc(Br)o1,-0.8,29.2,-2.7,-10.4,-3.3,x,x,x
O=C(CCCSc1nc2ccccc2[nH]1)NCc1ccccc1Cl,10.2*,-8.4,-1.9,5.2,-3.2,17.3*,6.7,6.0
Cc1ccc([C@H]2C[C@@H](O)[C@H](n3cc(C4CC4)nn3)CN2C(=O)C2CCCCC2)cc1,-1.3,x,-1.8,9.1,5.7,x,x,x
O=C(O)CN1C(=O)/C(=C\c2ccc(OC(=O)c3ccco3)cc2)SC1=S,8.8*,2.8,0.2,1.9,-30.6,26.9*,-4.7,15.3
O=C(N/N=C/c1ccc(OCc2ccc(F)cc2)cc1)c1ccccc1,0.5,24.6,3.0,5.7,-0.8,x,x,x
Cn1c(CC(=O)Nc2ccccc2F)nnc1SCC(=O)NC1CCCCC1,79.5*,7.9,2.4,12.7,1.5,0.3,4.4,-0.2
COc1ccccc1OCC(=O)NCC1CCCN(C(=O)c2cccc(C)c2)C1 (stereo not given),-0.1,x,-3.9,-5.7,1.2,x,x,x
SMILES,Tb MetRS inh,Arr AP2 block,Rin1-Abl PPI inh,SKN-1 inh,MT1-MMP act inh,TbMetRS confirm,Jurkat tox,Tb MetRS inh FP
O=C(OCC(=O)c1c[nH]c2ccccc12)c1ccc([N+](=O)[O-])s1,10.4*,33.8,-0.1,11.8,-3.7,22.6*,5.5,7.4
COc1ccc(OCCn2c(N)nc3ccccc32)cc1,38.6*,-3.4,2.4,-12.3,8.2,62.2*,-0.1,31.9*
O=C(COc1nsnc1N1CCOCC1)Nc1ccc(Cl)cc1,11.0*,17.4,-6.0,1.9,3.9,22.8*,-10.2,7.1
Cc1[nH]c2ccccc2c1C(=O)C(=O)N1CCN(c2cccc(Cl)c2)CC1,7.1*,2.5,-0.1,-12.3,0.8,15.0*,-2.5,2.7
O=C(Nc1ccc(Br)cc1)c1cccc(-n2cnnn2)c1,6.5*,-0.8,-1.2,-2.3,6.3,13.4*,1.6,5.6
COc1ccc(CNC(=O)CSc2nc3ccc(C)cc3[nH]2)cc1,28.5*,4.9,-1.6,7.2,1.0,48.3*,-1.7,20.8*
CCC(C(=O)Nc1c(C)cccc1C)n1c(-c2ccc(-c3ccccc3)cc2)nc2ccccc21 (stereo not given),-0.5,x,x,5.0,-2.0,x,x,x
COc1ccc2cc3cc(C(=O)N4CC(C)CC(C)C4)oc3nc2c1 (stereo not given),0.2,4.3,-5.7,-5.7,2.7,x,x,x
Nc1nc2ccccc2n1CCOc1ccc(F)cc1,49.3*,-0.9,-4.6,-6.0,1.2,72.2*,16.9*,44.6*
C=CCOC1=CS(=O)(=O)N(Cc2ccc(Br)cc2)c2ccc(Br)cc21,-1.4,-1.4,0.6,10.5,-0.2,x,x,x
COc1cccc(CNc2ccc([N+](=O)[O-])cc2Cl)c1O,16.9*,13.6,0.9,-11.3,-0.4,17.5*,7.0,13.0
O=C(NCc1nc2ccccc2[nH]1)C1=C[C@H](C2CC2)C[C@H](OCc2ccc(CO)cc2)O1,50.5*,1.0,2.6,13.3,1.4,83.0*,-1.0,55.7*
CC1CCCN(CCCOc2ccc(Cl)cc2Br)C1 (stereo not given),10.7*,-0.2,1.8,12.1,-6.3,22.7*,8.5,3.6
CCOc1ccccc1NS(=O)(=O)c1c(C)[nH]c(C)c1C(=O)N1CCCCC1,34.8*,9.3,-0.9,2.3,0.7,56.6*,-5.2,27.4*
